From ChEMBL document CHEMBL1138497, “Design and synthesis of small molecule glycerol 3-phosphate acyltransferase inhibitors” (J Med Chem, 2009) come the findings set out here.

A short description of the assay: Inhibition of mitochondrial glycerol 3-phosphate acyltransferase by liquid scintillation counting. Summed up: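 Mitochondrial GPAT preparation added to start reaction in mixture of 14C-labelled glycerol 3-phosphate and palmitoyl-CoA with a range of inhibitor concentrations; acylation quantified by scintillation counting. Triplicate points; IC50 taken as inhibitor level giving 50% of activity seen with DMSO vehicle alone.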

By IC50 is commonly meant the concentration that inhibits the measured activity by half.

Take `O=C(O)c1ccccc1NS(=O)(=O)c1ccccc1`: the IC50 amounted to 146 µM.

As for `O=C(O)c1ccccc1NS(=O)(=O)c1ccc(Cl)cc1`, the midpoint of inhibition, the IC50, lay at 107 µM.

In the case of `CCCCCCCCCCCCCCCCS(=O)(=O)Nc1ccccc1C(=O)O`, half-maximal inhibition (IC50) required 18.3 µM.

Regarding `CCCCCCCCS(=O)(=O)Nc1ccc(O)cc1C(=O)O`, the half-maximal inhibitory concentration (IC50) stood at 116 µM.

For the molecule `CCCCCCCCS(=O)(=O)Nc1ccc(F)cc1C(=O)O`, the IC50 was 89 µM.

On to `CCCCCCCCCS(=O)(=O)Nc1ccc(C(=O)O)cc1`, for which the concentration for half-maximal inhibition (IC50) came to 88.9 µM.

On to `CCCCCS(=O)(=O)NCc1cccc(C(=O)O)c1`, for which half-maximal inhibition (IC50) required 310 µM.

With `CCCCCS(=O)(=O)NCc1ccc(C(=O)O)cc1`, the 50% inhibitory concentration (IC50) stood at 252 µM.

The molecule `CCCCCCCCCS(=O)(=O)NCc1cccc(C(=O)O)c1` came in with a concentration for half-maximal inhibition (IC50) of 83.5 µM.

Molecule `CCCCCS(=O)(=O)NCc1ccccc1C(=O)O` returned an IC50 of 217 µM.

The molecule `O=C(O)c1cccc(NS(=O)(=O)CCc2ccccc2)c1` gave a half-maximal inhibitory concentration (IC50) of 164 µM.

`CCCCCCCCCS(=O)(=O)Nc1ccccc1C(=O)O` gave an IC50 of 24.7 µM.

The molecule `O=C(O)c1ccccc1NS(=O)(=O)Cc1ccccc1` yielded a half-maximal inhibitory concentration (IC50) of 140 µM.

Take `O=C(O)c1ccccc1NS(=O)(=O)CCc1ccccc1`: the IC50 came out at 152 µM.

Consider `CCCCCCCCS(=O)(=O)Nc1ccc(P(=O)(O)O)cc1`, for which the IC50 is 95.3 µM.

`CCCCCCCCCS(=O)(=O)NCc1ccccc1C(=O)O` returned an IC50 of 66.5 µM.

Molecule `CCCCCS(=O)(=O)Nc1ccc(CP(=O)(O)O)cc1` displayed an IC50 of 148 µM.

With `O=C(O)c1cccc(NS(=O)(=O)c2ccccc2)c1`, half-maximal inhibition (IC50) required 138 µM.

In turn, `O=C(O)c1cccc(NS(=O)(=O)c2ccc(Cl)cc2)c1` registered an IC50 of 75.7 µM.

As to `CCCCCCCCS(=O)(=O)Nc1cccc(P(=O)(O)O)c1`, the IC50 turned out to be 72.4 µM.

On to `CCCCCCCCS(=O)(=O)Nc1ccccc1P(=O)(O)O`, for which 73.6 µM corresponded to half-maximal inhibition (IC50).

The molecule `CS(=O)(=O)Nc1ccccc1C(=O)O` came in with a half-maximal inhibitory concentration (IC50) of 132 µM.

In turn, `O=C(O)c1ccc(NS(=O)(=O)Cc2ccccc2)cc1` displayed a concentration for half-maximal inhibition (IC50) of 221 µM.

`O=C(O)c1ccc(NS(=O)(=O)CCc2ccccc2)cc1` yielded an IC50 of 206 µM.

In turn, `O=C(O)c1cccc(NS(=O)(=O)Cc2ccccc2)c1` had an IC50 of 178 µM.

Molecule `CCCCCCCCCS(=O)(=O)Nc1ccccc1CP(=O)(O)O` gave an IC50 of 81.1 µM.

The molecule `O=C(O)c1ccc(NS(=O)(=O)c2ccc(Cl)cc2)cc1` displayed an IC50 of 108 µM.

Molecule `CCCCCS(=O)(=O)Nc1cccc(CP(=O)(O)O)c1` came in with an IC50 of 141 µM.

As for `CCCCCCCCCS(=O)(=O)Nc1ccc(CP(=O)(O)O)cc1`, the IC50 is 81.3 µM.

`CCCCCCCCCS(=O)(=O)Nc1cccc(CP(=O)(O)O)c1` had an IC50 of 62.8 µM.

`CCCCCS(=O)(=O)Nc1ccccc1CP(=O)(O)O` yielded a concentration for half-maximal inhibition (IC50) of 129 µM.

Molecule `CCCCCCCCCS(=O)(=O)Nc1cccc(C(=O)O)c1` displayed a half-inhibitory concentration (IC50) of 73.9 µM.

For `CCCCCCCCCCCCCCS(=O)(=O)Nc1ccccc1C(=O)O`, the IC50 is 17.4 µM.

For the molecule `CCCCCCCCCS(=O)(=O)Nc1ccc(Cl)cc1C(=O)O`, half-maximal inhibition (IC50) required 31.8 µM.

As to `CCCCCCCCCS(=O)(=O)NCc1ccc(C(=O)O)cc1`, half-maximal inhibition (IC50) required 129 µM.

As to `O=C(O)c1ccc(NS(=O)(=O)c2ccccc2)cc1`, the IC50 is 151 µM.
